Data taken from ChEMBL document CHEMBL1926582, “Bis-chalcone analogues as potent NO production inhibitors and as cytotoxic agents” (Eur J Med Chem, 2012).
Active and inactive are the calls of the source. The calls are words filed in the database; no cut-off is given here.

Key:
[1] = system: A549; assay: Cytotoxicity against human A549 cells after 3 days by SRB assay; format: functional, cell-based
How it was run: (§1)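 Cell lines kept in RPMI-1640 with […], 0.25% sodium bicarbonate, 10% FBS and 100 µg/mL kanamycin. Freshly trypsinized cells seeded at 1500-7500 cells/well. Compounds added from DMSO-diluted stock, 3 days culture. Attached cells fixed with cold 50% TCA, stained with 0.4% SRB, bound dye solubilized, absorbance read at 562 nm.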

[2] = system: DU-145; assay: Cytotoxicity against human DU145 cells after 3 days by SRB assay; format: functional, cell-based; how it was run: as §1
[3] = system: KB; assay: Cytotoxicity against human KB cells after 3 days by SRB assay; format: functional, cell-based; how it was run: as §1
[4] = Cytotoxicity against human KBVIN cells after 3 days by SRB assay; format: functional, cell-based; how it was run: as §1
[5] = Inhibition of NOX-dependent ROS production in mouse BV2 cells by chemiluminescence assay; format: cell-based; conditions: BV-2
How it was run: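 BV2 cell homogenate (50 µg) was incubated with compound for 20 min at 37 °C in the dark. Superoxide production was started with 200 µM NADPH and chemiluminescence followed for 30 min. AUC was taken as ROS production. DPI was the positive control. IC50 given as mean ± SEM of three experiments on different days using cells from different passages.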

[6] = system: Radical scavenging activity; assay: Antioxidant activity assessed as inhibition of DPPH free radical scavenging activity; format: functional
[7] = biological target: Transcription factor p65 (Mus musculus) (UniProt Q04207); assay: Inhibition of NF-kappaB p65 activation/translocation in LPS-stimulated mouse BV2 cells assessed as down regulation of iNOS at 1 to 2 uM measured after 15 to 120 mins post stimulation by Western blot analysis; format: cell-based; conditions: BV-2
Transcription factor p65 (Mus musculus), sequence (Q04207 whole entry): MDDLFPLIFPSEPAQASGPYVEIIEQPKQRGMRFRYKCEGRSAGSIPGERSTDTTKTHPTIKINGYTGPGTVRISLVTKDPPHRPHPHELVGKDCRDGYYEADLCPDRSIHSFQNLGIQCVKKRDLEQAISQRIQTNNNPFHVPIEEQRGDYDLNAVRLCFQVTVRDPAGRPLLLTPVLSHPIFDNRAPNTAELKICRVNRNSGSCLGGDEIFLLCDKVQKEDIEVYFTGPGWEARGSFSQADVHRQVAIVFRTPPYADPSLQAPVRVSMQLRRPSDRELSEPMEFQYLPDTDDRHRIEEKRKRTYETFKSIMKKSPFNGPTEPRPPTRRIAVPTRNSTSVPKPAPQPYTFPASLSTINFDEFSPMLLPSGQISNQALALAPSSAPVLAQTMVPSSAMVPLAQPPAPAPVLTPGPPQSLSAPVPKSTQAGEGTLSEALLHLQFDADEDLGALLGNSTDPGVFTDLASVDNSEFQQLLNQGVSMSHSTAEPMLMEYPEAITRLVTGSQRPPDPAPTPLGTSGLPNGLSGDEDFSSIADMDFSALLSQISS
How it was run: (§2)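 BV2 microglia in DMEM with 5% FBS were pretreated with compound or solvent, then stimulated with LPS 0.5 µg/mL for 15 to 120 min. Western blots were probed for iNOS, cytosolic IκBα, and cytosolic and nuclear p65. Membranes were blocked in 5% milk/PBST, primary antibody overnight at 4 °C, HRP secondary 1 h, ECL detection. Signals normalized to β-actin; at least three independent experiments.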

[8] = biological target: T1, NF-kappa-B inhibitor alpha (Mus musculus) (UniProt Q9Z1E3); assay: Inhibition of IkappaB-alpha degradation in LPS-stimulated mouse BV2 cells at 1 to 2 uM measured after 15 to 120 mins post stimulation by Western blot analysis; format: cell-based; conditions: BV-2; how it was run: as §2
T1 sequence (whole entry): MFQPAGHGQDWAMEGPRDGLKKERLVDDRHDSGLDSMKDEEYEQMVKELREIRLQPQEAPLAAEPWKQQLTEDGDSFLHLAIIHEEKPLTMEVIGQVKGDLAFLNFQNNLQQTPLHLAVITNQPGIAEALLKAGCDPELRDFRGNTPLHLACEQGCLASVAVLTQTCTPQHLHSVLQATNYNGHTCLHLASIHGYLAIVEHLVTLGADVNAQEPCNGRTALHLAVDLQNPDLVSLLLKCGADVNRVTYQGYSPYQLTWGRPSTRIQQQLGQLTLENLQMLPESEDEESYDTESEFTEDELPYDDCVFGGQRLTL

[9] = system: A549; assay: Growth inhibition of human A549 cells at 20 ug/mL after 3 days by SRB assay; format: functional; conditions: A549, 72 h, read-out: GI
How it was run: (§3)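 Cells grown in RPMI-1640 (10% FBS, HEPES, bicarbonate, kanamycin), trypsinized and seeded at 1500-7500 cells/well. Compound given from DMSO-diluted stock, 3 days culture. Cells fixed with cold 50% trichloroacetic acid, stained with 0.4% sulforhodamine B, dye solubilized and absorbance measured at 562 nm.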

[10] = system: DU-145; assay: Growth inhibition of human DU145 cells at 20 ug/mL after 3 days by SRB assay; format: functional; conditions: DU-145, 72 h, read-out: GI; how it was run: as §3
[11] = system: KB; assay: Growth inhibition of human KB cells at 20 ug/mL after 3 days by SRB assay; format: functional; conditions: 72 h, read-out: GI; how it was run: as §3
[12] = biological target: Transcription factor p65 (Mus musculus) (UniProt Q04207); assay: Inhibition of NF-kappaB p65 activation/translocation in LPS-stimulated mouse BV2 cells assessed as down regulation of iNOS at 2 to 4 uM measured after 15 to 120 mins post stimulation by Western blot analysis; format: cell-based; conditions: BV-2; how it was run: as §2
[13] = biological target: T1, NF-kappa-B inhibitor alpha (Mus musculus); assay: Inhibition of IkappaB-alpha degradation in LPS-stimulated mouse BV2 cells at 2 to 4 uM measured after 15 to 120 mins post stimulation by Western blot analysis; format: cell-based; conditions: BV-2; how it was run: as §2
[14] = Growth inhibition of human KBVIN cells at 20 ug/mL after 3 days by SRB assay; format: functional; conditions: 72 h, read-out: GI; how it was run: as §3
[15] = Homo sapiens, A549, 72 h, read-out: EC50
[16] = Homo sapiens, DU-145, 72 h, read-out: EC50
[17] = Homo sapiens, KB, 72 h, read-out: EC50
[18] = Homo sapiens, KBVIN, 72 h, read-out: EC50

IC50 [5]	IC50 [6]	SMILES	EC50 ([1]; a549)	EC50 ([2]; du-145)	EC50 ([3]; kb)	EC50 ([4]; kbvin)	EC50 [1, 15]	EC50 [2, 16]	EC50 [3, 17]	EC50 [4, 18]	also measured
120 µM	Not Active	CC(=O)c1cc(C(=O)/C=C/C=C/c2ccccc2)c(O)cc1O	Not Active	Not Active	Not Active	Not Active					
73 µM	Not Active	COc1cc(OC)c(OC)cc1/C=C/C(=O)c1cc(C(C)=O)c(O)cc1O	Not Active	Not Active	Not Active	Not Active					
49.6 µM	Not Active	O=C(/C=C/c1ccco1)c1cc(C(=O)/C=C/c2ccco2)c(O)cc1O	Not Active	Not Active	Not Active	Not Active					
72 µM	Not Active	CC(=O)c1cc(C(=O)/C=C/c2ccc3c(c2)OCO3)c(O)cc1O					19.4 µM	16.3 µM	17.2 µM	17.2 µM	
60.4 µM	Not Active	Cc1ccc(/C=C/C(=O)c2cc(C(=O)/C=C/c3ccc(C)o3)c(O)cc2O)o1	Not Active	Not Active	Not Active	Not Active					
49.1 µM	Not Active	COc1ccc(/C=C/C(=O)c2cc(C(=O)/C=C/c3ccc(OC)c(OC)c3)c(O)cc2O)cc1OC					9.14 µM	8.63 µM	8.18 µM	7.02 µM	inhibition [7]: Active; inhibition [8]: Active
150 µM	Not Active	COc1ccc(/C=C/C(=O)c2cc(C(=O)/C=C/c3ccc(OC)cc3)c(O)cc2O)cc1								34 µM	inhibition of growth at 20 µg/mL [9]: < 50%; inhibition of growth at 20 µg/mL [10]: < 50%; inhibition of growth at 20 µg/mL [11]: < 50%
70.9 µM	Not Active	COc1ccc(/C=C/C(=O)c2cc(C(=O)/C=C/c3ccc(OC)c(OC)c3OC)c(O)cc2O)c(OC)c1OC	Not Active	Not Active	Not Active	Not Active					
76.8 µM	Not Active	O=C(/C=C/c1ccccn1)c1cc(C(=O)/C=C/c2ccccn2)c(O)cc1O					13.7 µM	2.85 µM	2.93 µM	11 µM	
		Cc1c(C)c2c(c(C)c1O)CCC(C)(C(=O)O)O2 (configuration not stated) [TROLOX]									IC50 ([6]; read-out: IC50): 30.2 µM
127 µM	Not Active	COc1cccc(/C=C/C(=O)c2cc(C(=O)/C=C/c3cccc(OC)c3)c(O)cc2O)c1					8.76 µM	1.86 µM	2.88 µM	2.07 µM	
89 µM	Not Active	COc1cccc(/C=C/C(=O)c2cc(C(=O)/C=C/c3cccc(OC)c3OC)c(O)cc2O)c1OC					4.38 µM	2.45 µM	2.06 µM	5.14 µM	inhibition [12]: Active; inhibition [13]: Active
122 µM	Not Active	O=C(/C=C/c1ccccc1)c1cc(C(=O)/C=C/c2ccccc2)c(O)cc1O					4.08 µM	1.7 µM	1.62 µM	1.57 µM	
95 µM	Not Active	COc1ccc(OC)c(/C=C/C(=O)c2cc(C(=O)/C=C/c3cc(OC)ccc3OC)c(O)cc2O)c1							40.1 µM		inhibition of growth at 20 µg/mL [9]: < 50%; inhibition of growth at 20 µg/mL [10]: < 50%; inhibition of growth at 20 µg/mL [14]: < 50%
81.4 µM	Not Active	Cc1ccsc1/C=C/C(=O)c1cc(C(=O)/C=C/c2sccc2C)c(O)cc1O	Not Active	Not Active	Not Active	Not Active					

SMILES	IC50 [5]	IC50 [6]	EC50 ([1]; a549)	EC50 ([2]; du-145)	EC50 ([3]; kb)	EC50 ([4]; kbvin)	EC50 [1, 15]	EC50 [2, 16]	EC50 [3, 17]	EC50 [4, 18]	also measured
COC(=O)[C@@H](N)CCCNC(=N)N[N+](=O)[O-] [L-NAME]		Not Active									
c1ccc2c(c1)[I+]c1ccccc1-2 [DIPHENYLENEIODONIUM]	0.65 µM	Not Active									
